SR-BI HDL uptake = inhibitors of mouse SR-BI mediated HDL lipid uptake. Q61009. inhibition, % at 12.5 µM. ldlA[mSR-BI] CHO cells, DiI-HDL uptake fluorescence, 3 h. AID 488896. 0.96% of 320,000 active;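 active = mean replicate inhibition of at least 70% and a set share of replicates each scoring 70 or more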;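 also: 0% = median of neutral control wells and 100% = median of positive control wells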
Target sequence (Q61009 whole entry, looked up): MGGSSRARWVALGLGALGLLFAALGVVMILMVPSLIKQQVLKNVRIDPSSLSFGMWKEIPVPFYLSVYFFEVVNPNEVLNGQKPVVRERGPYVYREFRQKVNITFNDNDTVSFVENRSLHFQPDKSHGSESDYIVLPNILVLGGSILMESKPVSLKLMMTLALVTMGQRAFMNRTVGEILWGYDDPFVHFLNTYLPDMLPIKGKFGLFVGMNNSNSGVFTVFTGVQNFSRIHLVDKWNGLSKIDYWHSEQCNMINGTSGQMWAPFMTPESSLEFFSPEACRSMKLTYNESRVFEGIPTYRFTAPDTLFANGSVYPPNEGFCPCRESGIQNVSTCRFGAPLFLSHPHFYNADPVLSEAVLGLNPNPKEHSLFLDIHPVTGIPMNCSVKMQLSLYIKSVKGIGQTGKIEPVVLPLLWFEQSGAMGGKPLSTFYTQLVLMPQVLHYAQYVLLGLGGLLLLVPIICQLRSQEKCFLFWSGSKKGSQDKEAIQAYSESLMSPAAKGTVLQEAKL
AHR act = activates the human aryl hydrocarbon receptor; AHR-responsive luciferase reporter cells, luminescence; activation, % at 5 µM; 2.5% of 320,000 active; AID 2796; in the data active = activation above about 47%;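 also: 0% = vehicle wells and 100% = reference agonist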
HIF activator = HIF pathway transcriptional activation. activation, % at 7.5 µM (by protocol). 0.32% of 300,000 active. U2OS HRE-luciferase reporter, luminescence; normalized: DMSO 0%, desferrioxamine 100%;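 active = mean activation of at least 10% of the iron chelator positive control signal, with at least half of replicates also reaching 10%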
SR-BI uptake up = enhances SR-BI lipid uptake from DiI-HDL; activation, % at 12.5 µM; AID 504775; 0.096% of 320,000 active; CHO ldlA[mSR-BI] cells, DiI-HDL uptake fluorescence, 3 h; 100 = double the neutral-control signal;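 active = mean replicate activation of at least 60% and every replicate at or above 60%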;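 also: 0% = median plate neutral-control signal and 100% = twice that signal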
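system = CHO ldlA[mSR-BI] cells, LDL receptor-null, SR-BI overexpressing | medium = Ham's F12 with 0.5% BSA, HEPES 25 mM, pH 7.4 | probe or stimulus = DiI-HDL 10 µg/mL | compound dosing = single-point compound dose | incubation = compound exposure 3 h, 37 °C | technique = DiI fluorescence, bottom read | read-out = cell-associated DiI fluorescence as measure of HDL uptake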
GAA850 FXN act = activators of GAA850 frataxin (FXN) promoter; 0.56% of 360,000 active; HEK293 lucGAA850 FXN promoter luciferase reporter, 24 h; percent of 10 µM SAHA response; activation, % at 6 µM; AID 540364;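 active = activation above the average of all compounds screened plus 3 SD, cutoff fixed separately per campaign, cut at about 7.5% in these data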;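 also: 0% = DMSO wells and 100% = 10 µM SAHA wells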
ABCB6 inh MLPCN = blocks the human ABCB6 transporter; K562-ABCB6 porphyrin accumulation, flow cytometry, 1 h; hits give low values; 0.19% of 360,000 active; fluorescence ratio to DMSO, % at 10 µM; Q9NP58;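 active = fluorescence ratio to DMSO below 75%, the collection mean minus 3 SD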;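 also: signal is porphyrin accumulated inside mitochondria; 100% equals median channel fluorescence of DMSO control wells; lower ratio means ABCB6 inhibition with less porphyrin fluorescence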
The depositor's hits bear a star; / = no result shown. Rows were chosen to be rich in hits. Some 3.9% of all compounds tested hit in one or more screens of this group.

SMILES	SR-BI HDL uptake	AHR act	HIF activator	SR-BI uptake up	GAA850 FXN act	ABCB6 inh MLPCN
CN1CCN(S(=O)(=O)c2ccc(Sc3nnnn3-c3ccccc3)c([N+](=O)[O-])c2)CC1	-29.8	3.2	-3.1	29.8	-10.5	93.0
Cc1c(N(C)C)nc2ccccc2c1N	-16.6	21.7	-0.2	16.6	1.8	99.0
CC(C)=CCc1c(O)cc2oc3c(CC=C(C)C)c(O)c(O)c(CC=C(C)C)c3c(=O)c2c1O	104.5*	8.0	-0.3	-104.5	-1.4	90.0
CN(c1cccc(NC(=O)CN(c2ccc(C34CC5CC(CC(C5)C3)C4)cc2)S(C)(=O)=O)c1)S(C)(=O)=O	-76.4	-0.2	0.1	76.4*	3.5	97.0
CCOc1nc(Nc2ccc(F)cc2)nc(N2CCN(c3ccc(OC)cc3)CC2)n1	54.7	-1.5	-0.2	-54.7	4.7	111.0
COc1ccc(OC)c2sc(NNC(=O)COc3ccccc3)nc12	-20.6	79.0*	-0.8	20.6	0.3	100.0
O=C(NCCc1csc(-c2ccccc2)n1)c1ccc(Br)o1	45.1	18.8	-0.1	-45.1	-1.3	97.0
O=c1oc2ccccc2cc1-c1cn2ccccc2n1	7.0	76.2*	-2.4	-7.0	-8.5	100.0
COc1ccc(/C=N/NC(=O)c2nnn(-c3nonc3N)c2-c2cccc(OC)c2)cc1	30.0	1.7	/	-30.0	0.1	104.0
COc1cc(SC)ccc1C(=O)Nc1ccc(C)cc1C	58.1	0.0	10.4*	-58.1	/	99.0
COc1ccc(OC)c2sc(NNC(=O)C3COc4ccccc4O3)nc12 (configuration not stated)	10.6	57.4*	-0.5	-10.6	-0.4	99.0
COc1ccccc1C(=O)NCc1ccc(-c2nc3ccccc3s2)cc1	-42.9	0.8	-0.1	42.9	-5.6	95.0
COc1ccccc1C(=O)Nc1ccccc1SC	2.9	55.3*	0.5	-2.9	1.5	92.0
Cc1ccc(NC(=O)CC2Nc3ccccc3NC2=O)cc1Cl (configuration not stated)	32.0	/	/	-32.0	0.1	101.0
O=C(Nc1ccccc1)Nc1cccc2ccccc12	25.7	20.6	0.3	-25.7	1.1	96.0
Nc1ccccc1NC(=O)c1ccccc1	-5.7	15.6	24.6*	5.7	4.3	98.0
O=C(NCc1ccc(F)cc1)c1cc(C2CCCCN2S(=O)(=O)c2cccc3cccnc23)on1 (configuration not stated)	/	/	/	/	-0.7	96.0
COc1cc(/C=C/C(=O)c2cccc([N+](=O)[O-])c2)cc(OC)c1OC	53.9	2.9	1.2	-53.9	-0.5	102.0
CCCNC(=O)C1CCC(CNS(=O)(=O)c2ccc3c(c2)CC(C)N3C(C)=O)CC1 (configuration not stated)	15.0	1.5	0.4	-15.0	-1.6	102.0
COC(=O)c1sccc1NC(=O)/C=C/c1ccc(Cl)cc1	5.8	54.1*	1.0	-5.8	4.0	100.0
Cc1ccc2nc(-c3ccc(NS(=O)(=O)c4ccccc4)cc3)sc2c1	-2.2	11.0	1.3	2.2	2.4	97.0
CCOc1ccc(NC(=O)CC2C(=O)Nc3ccccc3N2C(=O)c2ccccc2)cc1 (configuration not stated)	-22.2	1.4	25.9*	22.2	-9.1	88.0
CSc1nc(N)nc(SCC(=O)C(C)(C)C)c1C#N	13.5	21.2	1.3	-13.5	1.9	89.0
CCCn1c(/C=N/Nc2nc3ccccc3[nH]2)nc2ccccc21	69.3	/	/	-69.3	5.1	91.0
C[C@@]12C(=O)N(c3cccc(Cl)c3)C(=O)N1[C@H](c1ccc(Cl)cc1)[C@@H]1C(=O)N(C3CCCCC3)C(=O)[C@@H]12	5.0	2.0	0.9	-5.0	7.3	97.0
SMILES	SR-BI HDL uptake	AHR act	HIF activator	SR-BI uptake up	GAA850 FXN act	ABCB6 inh MLPCN
COc1ccccc1NC(=O)COc1ccccc1C(=O)Nc1ccccc1	25.3	29.0	0.3	-25.3	0.2	96.0
Cn1c(SCC(=O)Nc2nccs2)nnc1-c1ccc(S(=O)(=O)N2CCCC2)cc1	32.0	2.5	-0.2	-32.0	-3.5	97.0
C=CCOc1c(Br)cc(/C=N/n2c(CC)n[nH]c2=S)cc1Br	-16.8	67.9*	-0.1	16.8	3.1	95.0
COc1ccc2cc3c(N)nn(C(=O)Cc4c[nH]c5ccccc45)c3nc2c1	2.0	38.1	14.2*	-2.0	-9.8	98.0
CN(C)S(=O)(=O)N1CCC(Oc2ccc(C(=O)NC3CCCCC3)cc2)CC1	12.2	0.0	0.3	-12.2	1.9	95.0
CCN(CC)C(=O)c1csc(Nc2ccc(C)cc2)n1	18.8	1.9	0.1	-18.8	2.5	96.0
COc1cccc(/C=N/NC(=O)c2cc3cc([N+](=O)[O-])ccc3s2)c1O	125.5*	3.4	/	-125.5	-6.8	97.0
Cc1ccc2cccc(Oc3ncnc4sc(C)c(C)c34)c2n1	77.4*	10.0	-0.2	-77.4	0.3	101.0
COc1ccc(-c2cn3c4c(sc3n2)CCCC4)cc1	23.7	68.2*	-0.4	-23.7	1.7	92.0
CCOc1ccccc1NC(=O)CSc1ncnc2c1oc1ccccc12	17.4	5.9	69.0*	-17.4	-0.7	93.0
Cc1cccn2c(=O)c(C=O)c(N3CCN(c4ccc(F)cc4)CC3)nc12	19.6	64.5*	-0.3	-19.6	4.8	100.0
Cc1ccccc1-n1ncc2c1CC(C)(C)CC2NC(=O)CCC1=NNC(=O)CC1 (configuration not stated)	-9.8	1.6	-0.2	9.8	-2.8	102.0
Cc1cccc(-n2ccnc2SCC(=O)Nc2ccc3c(c2)OCCO3)c1	3.4	22.5	0.3	-3.4	0.2	92.0
COc1cccc(/C=C/C(=O)NCC2CCCCC2)c1	-14.9	16.9	0.4	14.9	2.1	94.0
CNC(=S)N/N=C/c1cn(CCOc2cccc(OC)c2)c2ccccc12	79.7*	56.0*	-0.5	-79.7	1.5	94.0
COc1cc(NS(=O)(=O)c2ccc(NC(=O)/C=C/c3cccc([N+](=O)[O-])c3)cc2)ncn1	4.6	103.6*	0.0	-4.6	2.4	103.0
Cc1ccc(Cl)c2sc(NC(=O)C3CC3)nc12	31.2	48.7*	-0.4	-31.2	1.7	95.0
COc1ccc(C)cc1S(=O)(=O)N(C)CC(=O)N1CCC(C)CC1	10.0	-2.5	/	-10.0	1.0	99.0
CCN(CC)c1ccc(/C=N/NC(=O)CNC(=O)c2ccccn2)cc1	29.5	60.3*	-0.3	-29.5	2.9	107.0
C(=N\Nc1nc(-c2ccccc2)cs1)/c1cccs1	62.8	60.3*	-2.3	-62.8	2.3	90.0
Cc1cccc(C(=O)Nc2ccc(C(=O)N/N=C/c3ccc4c(c3)OCO4)cc2)c1	85.3*	1.8	-0.2	-85.3	-2.8	92.0
O=C(CCc1c[nH]c2ccccc12)N/N=C/c1ccc2c(c1)OCO2	-22.5	53.1*	0.6	22.5	1.5	95.0
Cc1ccc(C(=O)N/N=C/c2cc(Br)ccc2O)cn1	74.7*	12.7	15.6*	-74.7	-4.6	96.0
O=C(Cc1ccccc1)NCCCc1ccccc1	-9.1	20.4	-0.2	9.1	0.3	103.0

Bioassay records deposited in PubChem by several laboratories.
